Tests used:
Format in all cases: cell-based, Candida auris
C. auris CBS12775 = experiment: Checkerboard assay coniotin A with caspofungin; settings: refractory C. auris, checkerboard (Fig. 4a)
C. auris CBS10913 = experiment: Intracellular drug accumulation assay; settings: C. auris CBS10913, 20 µM, 10 min, 30 °C, PBS, silicone oil centrifugation, LC-MS
Method in brief: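 Yeast subcultured in SDB at 30 °C with shaking to mid-log (OD530 ≈ 0.6), washed twice in PBS and resuspended in PBS. Equilibrated 5 min at 30 °C, then test compound added to 20 µM final for 10 min. Cells spun at 13,000×g through pre-cooled silicone oil; intracellular compound quantified by LC-MS. Biological triplicates.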

C. auris CBS 10913 = experiment: High-throughput screening of crude extracts and PFL fractions; settings: identified in active fractions of WAC11175, result in words
Method in brief: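 Primary screen: C. auris CBS 10913 colonies grown on YPD agar at 30 °C for 48 h, then suspended in RPMI 1640. 1 µL crude extract or fraction added to 49 µL culture in 384-well format, in duplicate. […] OD530 read after 48 h; hits defined as ≥75% growth inhibition versus untreated. For follow-up, producer strains were regrown on Bennett's agar at 30 °C for 7 days, extracts fractionated on C18, and DMSO-dissolved fractions retested in broth microdilution.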

| Molecule | MIC of caspofungin in the presence of coniotin A (C. auris CBS12775) [µg/mL] | Intracellular accumulation (C. auris CBS10913) | Activity against C. auris (C. auris CBS 10913) |
| --- | --- | --- | --- |
| CC[C@H](C)C[C@H](C)CCCCCCCCC(=O)N[C@H]1C[C@@H](O)[C@@H](NCCN)NC(=O)[C@@H]2[C@@H](O)CCN2C(=O)[C@H]([C@H](O)CCN)NC(=O)[C@H]([C@H](O)[C@@H](O)c2ccc(O)cc2)NC(=O)[C@@H]2C[C@@H](O)CN2C(=O)[C@H]([C@@H](C)O)NC1=O [Caspofungin] | 2 | measurable accumulation |  |
| enniatin A1 |  |  | significant activity |
| enniatin B1 |  |  | significant activity |

— PMC12334575 (Nature Communications, 2025)
